The results in this text go back to paper PMC4577306 (Biochimica et biophysica acta, 2015).

No end group written: not given here.

In one experiment the target is human RIIα (Homo sapiens, UniProt P13861). Description: SPR kinetics of RIIα on immobilized neurochondrin peptides. In kind it is binding. The settings on record: for kon: read-out: ka (apparent association rate constant). A digest of the protocol: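 Human RIIα purified by cAMP affinity chromatography. Test peptides dissolved in DMSO, amine-coupled to CM5 chips after 10 min NHS/EDC activation to about 1 RU, then blocked with 1 M ethanolamine-HCl pH 8.5, at 5 μL/min and 25 °C. Activated/deactivated reference flow cell. Running buffer 100 mM Tris, 150 mM NaCl, 0.005% Tween 20, pH 7.4, 25 °C. Surfaces regenerated with SDS, 4 M guanidinium-HCl and 1 M NaCl buffer.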
Chain of human RIIα (P13861 whole entry): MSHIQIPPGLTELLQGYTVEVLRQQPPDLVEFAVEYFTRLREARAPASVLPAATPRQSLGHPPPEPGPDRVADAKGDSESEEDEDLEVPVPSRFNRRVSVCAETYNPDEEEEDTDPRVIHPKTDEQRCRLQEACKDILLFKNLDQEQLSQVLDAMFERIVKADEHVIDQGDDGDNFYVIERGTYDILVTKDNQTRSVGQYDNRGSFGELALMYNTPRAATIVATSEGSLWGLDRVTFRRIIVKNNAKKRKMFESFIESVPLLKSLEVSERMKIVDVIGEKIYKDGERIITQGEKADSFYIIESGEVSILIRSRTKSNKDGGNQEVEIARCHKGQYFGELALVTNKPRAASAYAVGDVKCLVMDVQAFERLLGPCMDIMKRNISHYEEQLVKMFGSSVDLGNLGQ
In general terms: Surface plasmon resonance follows binding to a sensor surface in real time, without labels.

In experiment [1] the target is neurochondrin peptide II (human). Description: SPR.
Experiment [2] has as its target neurochondrin peptide I (human). Description: SPR.

Consider YAGDIDAKTRRRIFDAVGFTF-NH2 [peptide I], for which, at human RIIα, the Kd (commonly the concentration at which binding is half-saturated) was 9.3 ± 3.1 nM and the kon was found to be 120000 ± 1e+09 M⁻¹ s⁻¹.
In the case of “human RIIα subunit of cAMP-dependent protein kinase (PKA) (from UniProt P13861 1-404) (natural protein)”, the Kd in experiment [1] stood at 9.6 nM; in experiment [2] it was 9.3 nM.
KLSSWQRNPALKLAARLAHA-NH2 [peptide II]: at human RIIα, the equilibrium dissociation constant (Kd) was 9.6 ± 4.8 nM and the kon was 110000 ± 5e+09 M⁻¹ s⁻¹.
